ChEMBL document CHEMBL1629614, “Inhibition of methionyl-tRNA synthetase by REP8839 and effects of resistance mutations on enzyme activity” (Antimicrob Agents Chemother, 2009)

Legend:
[1] = tested on: Streptococcus pneumoniae; test: Activity of Streptococcus pneumoniae MetRS1 by ATP:PPi exchange assay in presence of methionine
[2] = tested on: Escherichia coli; test: Activity of Escherichia coli MetRS by ATP:PPi exchange assay in presence of ATP
[3] = species on record: Homo sapiens; test: Activity of human mitochondrial MetRS by ATP:PPi exchange assay in presence of ATP
[4] = tested on: Staphylococcus aureus; test: Ratio of Kcat to Km for Staphylococcus aureus MetRS in presence of methionine
[5] = tested on: Staphylococcus aureus; test: Activity of Staphylococcus aureus MetRS by ATP:PPi exchange assay in presence of ATP
Summary of the method: (§1)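 Purified S. aureus MetRS (wild type or mutant; E. coli-expressed, ammonium sulfate cut, anion exchange) at 30 nM. ATP:PPi exchange at 30°C in 100 mM Tris-HCl pH 8.0, 5–10 mM Mg acetate, 80 mM KCl, 2.5 mM DTT, [32P]PPi plus cold PPi equal to ATP. Quenched with EDTA over 1–10 min, PEI-cellulose TLC, phosphorimager. Initial velocities versus varied ATP or methionine fit to Michaelis-Menten.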

[6] = species on record: Homo sapiens; test: Activity of human mitochondrial MetRS by ATP:PPi exchange assay in presence of methionine
[7] = tested on: Streptococcus pneumoniae; test: Activity of Streptococcus pneumoniae MetRS1 by ATP:PPi exchange assay in presence of ATP
[8] = tested on: Staphylococcus aureus; test: Ratio of Kcat to Km for Staphylococcus aureus MetRS in presence of tRNA
[9] = tested on: Escherichia coli; test: Activity of Escherichia coli MetRS by ATP:PPi exchange assay in presence of methionine
[10] = tested on: Staphylococcus aureus; test: Activity of Staphylococcus aureus MetRS by ATP:PPi exchange assay in presence of methionine; summary of the method: as §1
[11] = tested on: Staphylococcus aureus; test: Ratio of Kcat to Km for Staphylococcus aureus MetRS in presence of ATP
Summary of the method: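 Purified recombinant S. aureus MetRS (30 nM) was assayed by ATP:PPi exchange at 30°C in Tris pH 8.0 with Mg acetate, KCl and DTT. [32P]PPi was matched to ATP, and ATP or methionine was varied. Time points from 1 to 10 min were quenched with EDTA, separated by PEI-cellulose TLC and read by phosphorimager. Initial rates were fitted to Michaelis-Menten.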

[12] = tested on: Staphylococcus aureus; test: Activity of […] by scintillation proximity assay in presence of tRNA
[13] = tested on: C=C(F)c1sc(CNCCCNc2cc(=O)c3ccccc3[nH]2)c(C)c1Br; test: Activity of Bacillus stearothermophilus MetRS by ATP:PPi exchange assay in presence of ATP; settings: Geobacillus stearothermophilus
[14] = tested on: C=C(F)c1sc(CNCCCNc2cc(=O)c3ccccc3[nH]2)c(C)c1Br; test: Activity of Bacillus stearothermophilus MetRS by ATP:PPi exchange assay in presence of methionine; settings: Geobacillus stearothermophilus

Sequence of Methionine--tRNA ligase (Geobacillus stearothermophilus), P23920 (P23920 whole entry): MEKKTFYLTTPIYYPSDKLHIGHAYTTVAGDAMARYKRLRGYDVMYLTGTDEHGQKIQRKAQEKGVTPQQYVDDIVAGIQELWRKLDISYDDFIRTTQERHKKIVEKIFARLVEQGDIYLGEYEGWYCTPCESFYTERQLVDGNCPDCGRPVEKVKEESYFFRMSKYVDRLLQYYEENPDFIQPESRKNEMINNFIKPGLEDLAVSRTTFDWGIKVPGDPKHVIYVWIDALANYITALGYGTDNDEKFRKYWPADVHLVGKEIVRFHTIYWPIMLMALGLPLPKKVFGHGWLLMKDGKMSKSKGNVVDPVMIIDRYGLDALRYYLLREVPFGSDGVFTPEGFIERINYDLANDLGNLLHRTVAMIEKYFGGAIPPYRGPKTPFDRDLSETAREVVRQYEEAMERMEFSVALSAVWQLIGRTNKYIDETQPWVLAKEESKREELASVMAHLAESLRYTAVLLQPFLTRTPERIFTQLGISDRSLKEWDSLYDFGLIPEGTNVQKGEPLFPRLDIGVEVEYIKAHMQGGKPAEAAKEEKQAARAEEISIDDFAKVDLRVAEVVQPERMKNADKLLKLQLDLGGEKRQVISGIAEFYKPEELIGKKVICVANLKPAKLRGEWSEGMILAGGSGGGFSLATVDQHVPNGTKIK

Compound | Km [1] | Km [2] | Km [3] | kcat/Km [4] | Km [5] | Km [6] | Km [7] | kcat/Km [8] | Km [9] | Km [10] | kcat/Km [11] | Km [12] | kcat [12] | Km [13] | Km [14]
C=C(F)c1sc(CNCCCNc2cc(=O)c3ccccc3[nH]2)c(C)c1Br | 53 µM | 20 µM | 85 µM | 250000 M⁻¹ s⁻¹ | 500 µM | 20 µM | 514 µM | 490000 M⁻¹ s⁻¹ | 20 µM | 100 µM | 50000 M⁻¹ s⁻¹ | 1 µM | 0.49 s⁻¹ |  | 
Methionine--tRNA ligase (Geobacillus stearothermophilus), P23920 |  |  |  |  |  |  |  |  |  |  |  |  |  | 1 µM | 6 µM
